This note sets out measurements from ChEMBL document CHEMBL1138107, “Novel non-nucleobase inhibitors of Staphylococcus aureus DNA polymerase IIIC” (Bioorg Med Chem Lett, 2006).

In assay [1] the target is T1, DNA polymerase III PolC-type (Staphylococcus aureus, UniProt P0C1P9).
T1 sequence (P0C1P9 whole entry): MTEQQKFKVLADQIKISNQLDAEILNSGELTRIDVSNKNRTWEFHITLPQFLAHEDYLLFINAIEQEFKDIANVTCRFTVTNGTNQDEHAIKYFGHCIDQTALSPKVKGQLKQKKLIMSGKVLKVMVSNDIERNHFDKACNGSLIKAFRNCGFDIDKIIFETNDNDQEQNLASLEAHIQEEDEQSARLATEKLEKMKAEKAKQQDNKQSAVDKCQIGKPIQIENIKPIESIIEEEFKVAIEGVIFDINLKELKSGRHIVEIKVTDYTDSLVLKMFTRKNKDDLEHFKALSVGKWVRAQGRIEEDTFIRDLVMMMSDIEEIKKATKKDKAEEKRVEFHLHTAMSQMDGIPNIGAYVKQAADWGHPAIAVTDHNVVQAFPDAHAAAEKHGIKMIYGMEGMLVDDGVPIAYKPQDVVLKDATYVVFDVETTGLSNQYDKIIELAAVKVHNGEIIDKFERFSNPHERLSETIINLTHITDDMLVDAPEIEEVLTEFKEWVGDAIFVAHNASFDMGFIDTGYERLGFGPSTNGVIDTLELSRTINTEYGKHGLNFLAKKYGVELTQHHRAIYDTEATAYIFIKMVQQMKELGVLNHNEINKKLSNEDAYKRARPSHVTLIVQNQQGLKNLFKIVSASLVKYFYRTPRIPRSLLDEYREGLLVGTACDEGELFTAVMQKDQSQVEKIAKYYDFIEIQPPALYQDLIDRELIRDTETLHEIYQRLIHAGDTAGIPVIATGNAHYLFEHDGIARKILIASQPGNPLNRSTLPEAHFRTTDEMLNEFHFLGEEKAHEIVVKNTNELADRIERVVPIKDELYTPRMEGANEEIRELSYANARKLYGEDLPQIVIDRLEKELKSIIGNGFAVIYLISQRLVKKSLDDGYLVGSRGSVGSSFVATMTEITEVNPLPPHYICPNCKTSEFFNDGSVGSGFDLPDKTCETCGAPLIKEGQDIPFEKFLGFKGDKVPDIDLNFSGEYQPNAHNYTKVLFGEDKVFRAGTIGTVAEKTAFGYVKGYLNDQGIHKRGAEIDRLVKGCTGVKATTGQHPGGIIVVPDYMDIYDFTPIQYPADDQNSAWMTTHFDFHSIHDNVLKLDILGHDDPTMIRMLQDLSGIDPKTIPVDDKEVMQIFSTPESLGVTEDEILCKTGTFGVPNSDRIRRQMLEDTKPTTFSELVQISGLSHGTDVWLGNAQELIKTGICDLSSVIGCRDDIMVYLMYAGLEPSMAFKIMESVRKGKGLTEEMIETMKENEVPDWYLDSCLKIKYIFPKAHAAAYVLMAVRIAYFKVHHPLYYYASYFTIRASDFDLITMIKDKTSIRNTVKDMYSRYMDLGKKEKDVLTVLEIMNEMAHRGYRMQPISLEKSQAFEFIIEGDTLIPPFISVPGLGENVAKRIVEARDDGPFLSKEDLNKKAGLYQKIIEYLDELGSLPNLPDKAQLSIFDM
As to the kind of experiment: Inhibition of DNA polymerase3C from Staphylococcus aureus. The method in brief:
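Purified PolC (125 ng) started the reaction with a double-stranded oligonucleotide substrate, dATP, dCTP, low dGTP and [³H]dTTP (1 Ci/mmol) in Tris-HCl pH 7.5 buffer with glycerol, EDTA, DTT, IgG and 8 mM MgCl₂. Incubation was 30 min at 37 °C, stopped with 20 mM EDTA, then spotted on DE81 filters, washed and counted by scintillation. IC50 came from a 12-point, roughly 2-fold serial dilution, run in triplicate.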

In assay [2] the target is T2, DNA polymerase III PolC-type (Staphylococcus aureus) (UniProt P0C1P9).
T2 sequence (whole entry): T1 sequence (P0C1P9 whole entry)
As to the kind of experiment: Inhibition of DNA polymerase3C from Staphylococcus aureus at 100 uM. The method, boiled down:
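PolC oligonucleotide-primed incorporation of [³H]dTTP was run with 125 ng purified enzyme for 30 min at 37 °C. It was quenched with EDTA, filter-bound on DE81 and counted by liquid scintillation. Compounds were screened in triplicate at 10, 50 and 100.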

Assay [3] has as its system HeLa. Kind of assay: Cytotoxicity against HeLa cell line by MTS assay. It counts as functional, cell-based. The note with it: Homo sapiens. The method, boiled down:
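HeLa cells (2 × 10⁴/well) in DMEM with 1% bovine growth serum were exposed to compound at 100, 50, 25 and 12.5 for 18 h at 37 °C under 5% CO₂. Viability was read as MTS reduction to formazan, by absorbance at 490 nm.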

The test system of assay [4] is Staphylococcus aureus. Kind of assay: Antimicrobial activity against Staphylococcus aureus (RN4220). It counts as functional.
Assay [5] relates to Hepatocyte. Kind of assay: Cytotoxicity against human hepatocytes by measure of ATP production at 100 uM. The class given is functional, cell-based. The method, boiled down:
(§1)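 Cryopreserved primary human hepatocytes (1 × 10⁴/well) in Krebs–Henseleit buffer were incubated with compound at 100, 50, 25 and 12.5 for 2 h at 37 °C under 5% CO₂. ATP content was then measured by luminescence after adding luciferin and luciferase.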

The subject of assay [6] is Staphylococcus aureus. As to the kind of experiment: Antimicrobial activity against Staphylococcus aureus (RN4220) in presence of 50% of human serum. It counts as functional.
In assay [7] the test system is Hepatocyte. As to the kind of experiment: Decrease in ATP productions in human hepatocytes at 100 uM. The class given is functional, cell-based. The method, boiled down: as §1
Assay [8] relates to Staphylococcus aureus. Kind of assay: Inhibition of DNA replication utilizing Staphylococcus aureus replication proteins in presence of reduced dATP concentrations. It counts as functional, organism-based. The method, boiled down: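 The replication assay used a singly primed circular ssM13 template copied by S. aureus PolC, with β clamp, δδ′/τ clamp loader and SSB. [³H]dTTP incorporation was measured in streptavidin-coated scintillation plates, with the dATP concentration reduced to sensitize the assay to dATP analogs.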

In assay [9] the test system is Hepatocyte. As to the kind of experiment: Cytotoxicity against human hepatocytes by measure of ATP production at 50 uM. The class given is functional, cell-based. The method, boiled down: as §1

In brackets after ≈: the same amount, converted by molar mass. Activity calls are given as the source filed them. The rule behind the calls is not given here. A value given as a limit tells only on which side of the number the result lay.

In [1], `COc1cc(C#N)ccc1OCCCc1c(O)nc(Nc2ccc3c(c2)CCC3)nc1O` showed an IC50 of 3 µM. The inhibition in assay [2] turned out to be 95%. The Activity result in assay [3] was “Not toxic”. For the same molecule, the MIC in assay [4] (read-out: MIC) was determined as 16 µg/mL (≈ 37 µM). For the same molecule, the outcome in assay [5] was inactive.
On to `C=CCc1c(O)nc(Nc2ccc3c(c2)CCC3)nc1O`, for which the inhibition in assay [2] amounted to 65%. Also, the Activity result in assay [3] is “Not toxic”. Moreover, the MIC in assay [4] (read-out: MIC) is 16 µg/mL (≈ 56.5 µM); in assay [6], > 128 µg/mL. In assay [5], the result was inactive.
Regarding `C=CCc1c(O)nc(Nc2ccc(C)c(CC)c2)nc1O`, the outcome in assay [7] was Active. Also, the inhibition in [2] stood at 90%. The Activity result in assay [3] is “Not toxic”. In assay [4] (read-out: MIC), the MIC came out at 8 µg/mL (≈ 28 µM).
For `Oc1nc(Nc2ccc3c(c2)CCC3)nc(O)c1CCCc1ccccc1`, in that order: “Active”, 75%, “Not toxic” and 8 µg/mL (≈ 22.1 µM).
As for `CCc1cc(Nc2nc(N)c(Cc3ccccc3)c(O)n2)ccc1C`, the IC50 in assay [8] was found to be 9.7 µM. The same molecule showed an inhibition in assay [2] of 3%. The Activity entry in [3] was “Not toxic”. Moreover, the MIC in [4] (read-out: MIC) and in assay [6] was > 128 µg/mL in each case.
Take `Nc1nc(Nc2ccc3c(c2)CCC3)nc(O)c1CCCc1ccccc1`: the IC50 in assay [8] was > 100 µM. For the same molecule, in assay [2], the inhibition was -0%. For the same molecule, the Activity entry in assay [3] is “Not toxic”. In addition, the MIC in assay [4] (read-out: MIC) and in assay [6] was > 128 µg/mL each time.
`CCc1cc(Nc2nc(N)cc(O)n2)ccc1C`: the IC50 came to 104 µM in [1] and 28 µM in assay [8]. Also, the inhibition in [2] was found to be 36%. In addition, in [3], the Activity entry is “Not toxic”. In addition, the MIC in assay [4] turned out to be 16 µg/mL (≈ 65.5 µM); in assay [6] it was 32 µg/mL.
`Oc1nc(Nc2ccc3c(c2)CCC3)nc(O)c1CCCOc1ccccc1` yielded an IC50 in assay [1] of 4 µM. This molecule also showed an inhibition in assay [2] of 74%. The Activity entry in [9] is “Toxic”; in assay [3], “Not toxic”. Besides, the MIC in [4] (read-out: MIC) was determined as 8 µg/mL (≈ 21.2 µM).
As for `CCc1cc(Nc2nc(O)c(Cc3ccccc3)c(O)n2)ccc1C`, in assay [1], the midpoint of inhibition, the IC50, lay at 4 µM. The molecule also returned an inhibition in assay [2] of 94%. Further, the Activity result in assay [3] was “Not toxic”. The MIC in [4] (read-out: MIC) was found to be 8 µg/mL (≈ 23.9 µM). For the same molecule, the result in [5] was inactive.
